# Test system: HEK-293T
# Assay: Multiplex assay against HEK293T;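 for Population Tubulin-Different-Phenotype (%): share of the cells with healthy nuclei that show this phenotype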
# Assay type: toxicity, cell-based
# Conditions: human
# Procedure, shortened: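 Tubulin, mitochondrial-mass and membrane-permeability phenotypes are per cents of healthy-nucleus cells. Cells were gated by CellPathfinder machine learning into Hoechst high-intensity objects or normal cells, normal cells into healthy, pyknosed or fragmented nuclei, and pyknosed cells into mitotic or apoptotic. Before that, live cells stained at seeding with Hoechst33342, BioTracker Green Microtubule Cytoskeleton Dye, MitoTracker Red and Annexin V Alexa Fluor 680 were imaged on a CQ1 microscope at 37°C and 5% CO2 after compound addition.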
# [1] = 12 h, 1 µM, compound concentration 1 uM, replicate 1
# [2] = 12 h, 1 µM, compound concentration 1 uM, replicate 2
# [3] = 12 h, 10 µM, compound concentration 10 uM, replicate 1
# [4] = 12 h, 10 µM, compound concentration 10 uM, replicate 2
# [5] = 24 h, 1 µM, compound concentration 1 uM, replicate 1
# [6] = 24 h, 1 µM, compound concentration 1 uM, replicate 2
# [7] = 24 h, 10 µM, compound concentration 10 uM, replicate 1
# [8] = 24 h, 10 µM, compound concentration 10 uM, replicate 2
smiles,measurement,setting,value
CCOc1cc2ncc(C#N)c(Nc3ccc(OCc4cccc(F)c4)c(Cl)c3)c2cc1NC(=O)/C=C/CN(C)C [HKI-357],Population Apoptotic (%),[1],18%
same,Population Fragmented Nuclei (%),[1],19%
same,Population Healthy Nuclei (%),[1],59%
same,Population Hoechst High Intensity Objects (%),[1],13%
same,Population Membrane Permeable-Phenotype (%),[1],4%
same,Population Mitochondria Different-Phenotype (%),[1],8%
same,Population Mitotic Cells (%),[1],81%
same,Population Normal (%),[1],86%
same,Population Pyknosed Nuclei (%),[1],21%
same,Population Tubulin-Different-Phenotype (%),[1],4%
same,Total Cell Count,[1],555
same,Population Apoptotic (%),[2],10%
same,Population Fragmented Nuclei (%),[2],7%
same,Population Healthy Nuclei (%),[2],87%
same,Population Hoechst High Intensity Objects (%),[2],1%
same,Population Membrane Permeable-Phenotype (%),[2],1%
same,Population Mitochondria Different-Phenotype (%),[2],10%
same,Population Mitotic Cells (%),[2],89%
same,Population Normal (%),[2],98%
same,Population Pyknosed Nuclei (%),[2],5%
same,Population Tubulin-Different-Phenotype (%),[2],7%
same,Total Cell Count,[2],1619
same,Population Apoptotic (%),[3],31%
same,Population Fragmented Nuclei (%),[3],13%
same,Population Healthy Nuclei (%),[3],50%
same,Population Hoechst High Intensity Objects (%),[3],10%
same,Population Membrane Permeable-Phenotype (%),[3],19%
same,Population Mitochondria Different-Phenotype (%),[3],16%
same,Population Mitotic Cells (%),[3],68%
same,Population Normal (%),[3],89%
same,Population Pyknosed Nuclei (%),[3],35%
same,Population Tubulin-Different-Phenotype (%),[3],61%
same,Total Cell Count,[3],591
same,Population Apoptotic (%),[4],14%
same,Population Fragmented Nuclei (%),[4],3%
same,Population Healthy Nuclei (%),[4],83%
same,Population Hoechst High Intensity Objects (%),[4],2%
same,Population Membrane Permeable-Phenotype (%),[4],11%
same,Population Mitochondria Different-Phenotype (%),[4],23%
same,Population Mitotic Cells (%),[4],85%
same,Population Normal (%),[4],97%
same,Population Pyknosed Nuclei (%),[4],12%
same,Population Tubulin-Different-Phenotype (%),[4],78%
same,Total Cell Count,[4],1328
same,Population Apoptotic (%),[5],31%
same,Population Fragmented Nuclei (%),[5],14%
same,Population Healthy Nuclei (%),[5],74%
same,Population Hoechst High Intensity Objects (%),[5],8%
same,Population Membrane Permeable-Phenotype (%),[5],7%
same,Population Mitochondria Different-Phenotype (%),[5],5%
same,Population Mitotic Cells (%),[5],68%
same,Population Normal (%),[5],91%
same,Population Pyknosed Nuclei (%),[5],11%
same,Population Tubulin-Different-Phenotype (%),[5],9%
same,Total Cell Count,[5],612
same,Population Apoptotic (%),[6],4%
same,Population Fragmented Nuclei (%),[6],26%
same,Population Healthy Nuclei (%),[6],71%
same,Population Hoechst High Intensity Objects (%),[6],2%
same,Population Membrane Permeable-Phenotype (%),[6],4%
same,Population Mitochondria Different-Phenotype (%),[6],2%
same,Population Mitotic Cells (%),[6],96%
same,Population Normal (%),[6],97%
same,Population Pyknosed Nuclei (%),[6],1%
same,Population Tubulin-Different-Phenotype (%),[6],8%
same,Total Cell Count,[6],2811
same,Population Apoptotic (%),[7],28%
same,Population Fragmented Nuclei (%),[7],12%
same,Population Healthy Nuclei (%),[7],59%
same,Population Hoechst High Intensity Objects (%),[7],8%
same,Population Membrane Permeable-Phenotype (%),[7],10%
same,Population Mitochondria Different-Phenotype (%),[7],17%
same,Population Mitotic Cells (%),[7],71%
same,Population Normal (%),[7],91%
same,Population Pyknosed Nuclei (%),[7],28%
same,Population Tubulin-Different-Phenotype (%),[7],72%
same,Total Cell Count,[7],592
same,Population Apoptotic (%),[8],11%
same,Population Fragmented Nuclei (%),[8],11%
same,Population Healthy Nuclei (%),[8],81%
same,Population Hoechst High Intensity Objects (%),[8],3%
same,Population Membrane Permeable-Phenotype (%),[8],12%
same,Population Mitochondria Different-Phenotype (%),[8],9%
same,Population Mitotic Cells (%),[8],88%
same,Population Normal (%),[8],96%
same,Population Pyknosed Nuclei (%),[8],6%
same,Population Tubulin-Different-Phenotype (%),[8],70%
same,Total Cell Count,[8],1894
